≈ marks a conversion by molar mass, not a printed value.
Experiments:
[1] = test system: Mycobacterium tuberculosis; assay: Antitubercular activity against Mycobacterium tuberculosis H37Rv after 7 days by microplate alamar blue assay; format: functional; conditions: 168 h
Summary of the method: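 Microplate alamar blue assay on M. tuberculosis H37Rv. The MIC is the lowest concentration that reduces fluorescence by ≥90% relative to the mean of replicate bacterium-only controls.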

Vero = assay: Cytotoxicity against African green monkey Vero cells assessed as growth inhibition after 48 hrs by MTT assay; format: ADME, cell-based; conditions: Chlorocebus sabaeus
[2] = Selectivity index, ratio of IC50 for African green monkey Vero cells to MIC for Mycobacterium tuberculosis H37Rv
[3] = Oral bioavailability in Balb/c mouse at 100 mg/kg measured over 24 hrs by LC/TSQ quantum access mass spectrometric method; format: ADME, organism-based; conditions: in vivo
H9c2 = assay: Inhibition of mitochondrial protein synthesis in rat H9c2 cells after 5 days by In-Cell ELISA; conditions: H9c2, 120 h
[4] = AUC (0 to infinity) in Balb/c mouse at 100 mg/kg, po measured over 24 hrs by LC/TSQ quantum access mass spectrometric method; format: ADME, organism-based; parameters: dose 100 mg/kg, route oral, time infinity; conditions: in vivo
HepG2 = assay: Cytotoxicity against human HepG2 cells after 48 hrs by MTT assay; conditions: HepG2, 48 h
[5] = Clearance in Balb/c mouse at 10 mg/kg, iv measured over 24 hrs by LC/TSQ quantum access mass spectrometric method; format: ADME, organism-based; conditions: in vivo
[6] = Tmax in Balb/c mouse at 10 mg/kg, iv measured over 24 hrs by LC/TSQ quantum access mass spectrometric method; format: ADME, organism-based; conditions: in vivo
[7] = MRT in Balb/c mouse at 10 mg/kg, iv measured over 24 hrs by LC/TSQ quantum access mass spectrometric method; format: ADME, organism-based; conditions: in vivo
[8] = MRT in Balb/c mouse at 100 mg/kg, po measured over 24 hrs by LC/TSQ quantum access mass spectrometric method; format: ADME, organism-based; conditions: in vivo
[9] = Cmax in Balb/c mouse at 100 mg/kg, po measured over 24 hrs by LC/TSQ quantum access mass spectrometric method; format: ADME, organism-based; parameters: dose 100 mg/kg, route oral; conditions: in vivo
[10] = Tmax in Balb/c mouse at 100 mg/kg, po measured over 24 hrs by LC/TSQ quantum access mass spectrometric method; format: ADME, organism-based; conditions: in vivo
[11] = AUC (0 to infinity) in Balb/c mouse at 10 mg/kg, iv measured over 24 hrs by LC/TSQ quantum access mass spectrometric method; format: ADME, organism-based; parameters: dose 10 mg/kg, time infinity, route intravenous; conditions: in vivo
[12] = Cmax in Balb/c mouse at 10 mg/kg, iv measured over 24 hrs by LC/TSQ quantum access mass spectrometric method; format: ADME, organism-based; parameters: dose 10 mg/kg, route intravenous; conditions: in vivo
Liver [13] = assay: Metabolic stability in CD1 mouse liver microsomes at 0.1 uM in absence of NADPH after 30 mins by LC/MS method; format: ADME, microsome; conditions: 0.5 h
[14] = Plasma elimination half life in Balb/c mouse at 10 mg/kg, iv measured over 24 hrs by LC/TSQ quantum access mass spectrometric method; format: ADME, organism-based; conditions: read-out: beta t1/2 (converted)
Liver [15] = assay: Metabolic stability in human liver microsomes at 0.1 uM in absence of NADPH after 30 mins by LC/MS method; format: ADME, microsome; conditions: 0.5 h
[16] = Metabolic stability in CD1 mouse liver microsomes assessed as compound remaining at 0.1 uM in presence of NADPH after 30 mins by LC/MS method; format: ADME, microsome; conditions: read-out: Stability
[17] = Metabolic stability in human liver microsomes assessed as compound remaining at 0.1 uM in presence of NADPH after 30 mins by LC/MS method; format: ADME, microsome; conditions: read-out: Stability
[18] = Plasma elimination half life in Balb/c mouse at 100 mg/kg, po measured over 24 hrs by LC/TSQ quantum access mass spectrometric method; format: ADME, organism-based; conditions: read-out: beta t1/2 (converted)
[19] = Elimination half life in CD1 mouse at 10 mg/kg, po measured over 24 hrs by HPLC/MS/MS method; format: ADME, organism-based; conditions: in vivo, read-out: beta t1/2

Row | Compound | MIC90 [1] [µg/mL] | IC50 (Vero) [µg/mL] | selectivity ratio [2] | further results
1 | O=C(CO)N1CC=C(c2cc3c(cc2F)N2C(=O)O[C@@H](COc4ccon4)[C@@H]2CO3)CC1 | > 32 |  |  | 
2 | O=C(CO)N1CC=C(c2cc3c(cc2F)N2C(=O)O[C@@H](Cn4ccnn4)[C@@H]2CO3)CC1 | 10.9 (≈ 25.4 µM) |  |  | 
3 | O=C1O[C@@H](Cn2ccnn2)[C@@H]2COc3cc(C4=CCN(CCO)CC4)c(F)cc3N12 | 7.96 (≈ 19.2 µM) |  |  | 
4 | CC(=O)NC[C@@H]1OC(=O)N2c3cc(F)c(C4=CCN(C(=O)[C@@H](O)CO)CC4)cc3OC[C@@H]12 | 0.483 (≈ 1.07 µM) | > 64 | 133 | 
5 | O=C(NC[C@@H]1OC(=O)N2c3cc(F)c(C4=CCN(CCO)CC4)cc3OC[C@@H]12)C1CCC1 | 1.1 (≈ 2.48 µM) | > 64 | 58 | 
6 | O=C(NC[C@@H]1OC(=O)N2c3cc(F)c(C4=CCN(C(=O)CO)CC4)cc3OC[C@@H]12)C1CC1 | 1.87 (≈ 4.19 µM) | > 64 | 34 | 
7 | CC(=O)NC[C@@H]1OC(=O)N2c3cc(F)c(C4=CCN(C(=O)CN)CC4)cc3OC[C@@H]12.Cl | 0.732 | > 64 | 87 | 
8 | COC(=O)NC[C@@H]1OC(=O)N2c3cc(F)c(C4=CCN(CCO)CC4)cc3OC[C@@H]12 | 2.22 (≈ 5.27 µM) | 57.4 (≈ 136 µM) | 26 | 
9 | CC(=O)NC[C@@H]1OC(=O)N2c3cc(F)c(C4=CCN(C(=O)[C@@H]5CCCO5)CC4)cc3OC[C@@H]12 | 5.53 (≈ 12 µM) |  |  | 
10 | CC(=O)NC[C@@H]1OC(=O)N2c3cc(F)c(C4=CCN(C(=O)C5CCCC5)CC4)cc3OC[C@@H]12 | 7.94 (≈ 17.4 µM) |  |  | 
11 | NNC(=O)c1ccncc1 [ISONIAZID] | 0.037 (≈ 0.27 µM) |  |  | 
12 | COC(=O)NC[C@@H]1OC(=O)N2c3cc(F)c(C4=CCN(C(=O)CO)CC4)cc3OC[C@@H]12 | 0.999 (≈ 2.29 µM) | > 64 | 64 | 
13 | CC(=O)NC[C@@H]1OC(=O)N2c3cc(F)c(C4=CCN(C(=O)[C@@H]5CCCN5)CC4)cc3OC[C@@H]12.Cl | 7.12 |  |  | 
14 | CO[C@H]1/C=C/O[C@@]2(C)Oc3c(C)c(O)c4c(O)c(c(/C=N/N5CCN(C)CC5)c(O)c4c3C2=O)NC(=O)/C(C)=C\C=C\[C@H](C)[C@H](O)[C@@H](C)[C@@H](O)[C@@H](C)[C@H](OC(C)=O)[C@@H]1C [RIFAMPIN] | 0.057 (≈ 0.0693 µM) |  |  | 
15 | CC(=O)NC[C@@H]1OC(=O)N2c3cc(F)c(C4CCN(CCO)CC4)cc3OC[C@@H]12 | 14.6 (≈ 35.8 µM) |  |  | 
16 | CCC(=O)N1CC=C(c2cc3c(cc2F)N2C(=O)O[C@@H](CNC(C)=O)[C@@H]2CO3)CC1 | 6.36 (≈ 15.2 µM) |  |  | 
17 | O=C(CO)N1CC=C(c2cc3c(cc2F)N2C(=O)O[C@@H](CNc4ccon4)[C@@H]2CO3)CC1 | 1.04 (≈ 2.35 µM) | > 64 | 61 | 
18 | CC(=O)NC[C@@H]1OC(=O)N2c3cc(F)c(C4=CCN(C(=O)CO)CC4)cc3OC[C@@H]12 | 0.391 (≈ 0.932 µM) | > 64 |  | bioavailability [3]: 102%; IC50 (H9c2): 9.19 µM; AUC(0-inf) [4]: 122000 ng·h/mL; IC50 (HepG2): > 64 µg/mL; clearance [5]: 13.9 mL/min/kg; Tmax [6]: 1.8 min; MRT [7]: 2.54 h; MRT [8]: 4.12 h; Cmax [9]: 30000 ng/mL; Tmax [10]: 2 h; AUC(0-inf) [11]: 12000 ng·h/mL; Cmax [12]: 11400 ng/mL; Stability (Liver [13]): Stable; half-life [14]: 8.23 h; Stability (Liver [15]): Stable; remaining at 0.5 h, 0.1 µM [16]: 102%; remaining at 0.5 h, 0.1 µM [17]: 103%; half-life [18]: 4.22 h
19 | O=C(NC[C@@H]1OC(=O)N2c3cc(F)c(C4=CCN(CCO)CC4)cc3OC[C@@H]12)C1CC1 | 0.473 (≈ 1.1 µM) | > 64 | 135 | 
20 | CC(=O)NC[C@@H]1OC(=O)N2c3cc(F)c(C4CCN(C(=O)CO)CC4)cc3OC[C@@H]12 | 3.81 (≈ 9.05 µM) | > 64 | 17 | 
21 | CC(=O)NC[C@@H]1OC(=O)N2c3cc(F)c(C4=CCN(C(=O)C5CC5)CC4)cc3OC[C@@H]12 | 6.4 (≈ 14.9 µM) |  |  | 
22 | CC(=O)NC[C@@H]1OC(=O)N2c3ccc(C4=CCN(CCO)CC4)cc3OC[C@@H]12 | 2.65 (≈ 6.83 µM) | 26.8 (≈ 69.1 µM) | 10 | 
23 | O=C([C@@H](O)CO)N1CC=C(c2c(F)cc(N3C[C@H](COc4ccon4)OC3=O)cc2F)CC1 [POSIZOLID] | 1.02 (≈ 2.2 µM) | > 64 | 62 | 
24 | O=C1O[C@@H](CNC(=O)C(F)(F)F)[C@@H]2COc3cc(C4=CCN(CCO)CC4)c(F)cc3N12 | 1.92 (≈ 4.17 µM) | > 64 | 33 | 
25 | O=C1O[C@@H](CNc2ccon2)[C@@H]2COc3cc(C4=CCN(CCO)CC4)c(F)cc3N12 | 0.98 (≈ 2.28 µM) | > 64 | 65 | 
26 | CC(=O)NC[C@@H]1OC(=O)N2c3cc(F)c(C4=CCN(CCO)CC4)cc3OC[C@@H]12 | 0.578 (≈ 1.43 µM) | > 64 | 111 | 
27 | CC(=O)NC[C@H]1CN(c2ccc(N3CCOCC3)c(F)c2)C(=O)O1 [LINEZOLID] | 0.304 (≈ 0.901 µM) | > 64 | 197 | IC50 (H9c2): 8.71 µM; half-life [19]: < 1 h
28 | O=C(CO)N1CC=C(c2cc3c(cc2F)N2C(=O)O[C@@H](CNC(=O)C(F)(F)F)[C@@H]2CO3)CC1 | 1.16 (≈ 2.45 µM) | > 64 | 55 | 
29 | CC(=O)NC[C@@H]1OC(=O)N2c3ccc(C4=CCN(C(=O)CO)CC4)cc3OC[C@@H]12 | 0.725 (≈ 1.81 µM) | 13.8 (≈ 34.3 µM) | 19 | 
30 | O=C(NC[C@@H]1OC(=O)N2c3cc(F)c(C4=CCN(C(=O)CO)CC4)cc3OC[C@@H]12)C1CCC1 | 1.68 (≈ 3.66 µM) | > 64 | 39 | 

Source: ChEMBL document CHEMBL3997852, “Discovery of Fluorine-Containing Benzoxazinyl-oxazolidinones for the Treatment of Multidrug Resistant Tuberculosis” (ACS Med Chem Lett, 2017)
